# Assay results of several laboratories.
# Lines come from different studies, so protocols differ.
# Target: Ephrin type-B receptor 2 (EPHB2, Homo sapiens, UniProt P29323)
# One construct used (P29323 19-1055): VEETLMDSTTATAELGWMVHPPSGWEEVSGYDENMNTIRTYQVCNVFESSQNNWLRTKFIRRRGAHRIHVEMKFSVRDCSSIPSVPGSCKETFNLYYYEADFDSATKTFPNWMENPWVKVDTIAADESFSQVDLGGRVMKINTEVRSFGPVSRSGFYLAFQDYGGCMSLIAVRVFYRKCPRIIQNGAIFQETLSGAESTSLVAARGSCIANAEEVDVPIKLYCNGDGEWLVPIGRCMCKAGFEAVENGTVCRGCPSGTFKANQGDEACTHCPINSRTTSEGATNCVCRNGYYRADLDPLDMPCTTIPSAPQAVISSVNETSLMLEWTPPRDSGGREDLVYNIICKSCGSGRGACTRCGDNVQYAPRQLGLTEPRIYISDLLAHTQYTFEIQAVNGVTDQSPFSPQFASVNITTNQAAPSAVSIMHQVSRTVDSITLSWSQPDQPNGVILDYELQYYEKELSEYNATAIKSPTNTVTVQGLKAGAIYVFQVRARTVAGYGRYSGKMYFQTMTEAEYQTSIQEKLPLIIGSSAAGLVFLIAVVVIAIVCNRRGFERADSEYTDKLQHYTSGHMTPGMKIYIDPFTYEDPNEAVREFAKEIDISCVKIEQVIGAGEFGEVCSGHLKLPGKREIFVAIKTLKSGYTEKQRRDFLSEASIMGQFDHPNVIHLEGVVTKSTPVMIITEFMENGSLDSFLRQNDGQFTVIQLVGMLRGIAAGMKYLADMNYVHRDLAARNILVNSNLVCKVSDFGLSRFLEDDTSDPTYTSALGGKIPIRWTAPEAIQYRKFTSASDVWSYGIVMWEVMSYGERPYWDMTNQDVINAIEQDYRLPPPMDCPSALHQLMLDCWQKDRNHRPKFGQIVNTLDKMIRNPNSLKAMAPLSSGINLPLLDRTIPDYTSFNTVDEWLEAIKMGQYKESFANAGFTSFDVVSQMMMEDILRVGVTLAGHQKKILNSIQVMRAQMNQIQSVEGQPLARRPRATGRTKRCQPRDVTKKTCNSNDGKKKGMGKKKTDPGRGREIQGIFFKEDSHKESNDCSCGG
Structure (SMILES),read-out,action,technique,concentration,endpoint,value
O=C(Nc1ccc(Oc2ccc(F)cc2)cc1)N1CCc2ncccc2[C@H]1c1ccc(F)cc1,cell-free assay,,competition with immobilised ligand,1 µM,remaining binding,91%
COc1cc(Nc2cnc(C#N)c(O[C@H](C)CN(C)C)n2)ncc1-c1cnn(C)c1,enzyme activity,inhibitor,radiometric,10 µM,remaining activity,63%
FC(F)c1nc2ccccc2n1-c1nc(N2CCOCC2)nc(N2CCOCC2)n1,enzyme activity,inhibitor,,10 µM,remaining activity,106%
N#CCCc1ccc2c(c1)-c1[nH]c3ccc([N+](=O)[O-])cc3c1CC(=O)N2,cell-free assay,,,0.5 µM,remaining signal,98.5%
CC/C(=N\NC(=O)NCc1cccc(O)c1)c1ccc(O)c(C)c1O,enzyme activity,inhibitor,,0.1 µM,inhibition,1.5%
CN(C)c1ncnc(-c2ccc3nc(Nc4cc(CN5CCN(C(=O)CC(F)(F)F)CC5)ccn4)[nH]c3c2)c1Cl,cell-free assay,,competition with immobilised ligand,1 µM,remaining binding,100%
Cc1ccc(NC(=O)c2ccc(C)c(C(F)(F)F)c2)cc1C#Cc1nn(C2CCC(O)CC2)c2ncnc(N)c12 (stereo not shown),cell-free assay,,,10 µM,remaining signal,-1%
O=C1NC(=O)c2cc(Nc3ccc(F)cc3)c(Nc3ccc(F)cc3)cc21,cell-free assay,,,0.5 µM,remaining signal,89.3%
Cc1nc(C2CCN(C(=O)c3ccc(OC(F)(F)F)cc3N)CC2)c2ncc(N3CCN(C)CC3)cc2n1,cell-free assay,,competition with immobilised ligand,1 µM,remaining binding,100%
CN1CC(Oc2cnc(C#N)cc2-c2ccn3nc(NC(=O)C4CC4)cc3c2)C1,enzyme activity,inhibitor,,1 µM,inhibition,4%
CCN(CC)CCNC(=O)c1c(C)[nH]c(/C=C2\C(=O)Nc3ccc(F)cc32)c1C,enzyme activity,inhibitor,,10 µM,inhibition,90%
CNC(=O)Nc1ccc2c(c1)[C@@]1(CC2)OC(=O)N(CC(=O)N(Cc2ccc(F)cc2)[C@@H](C)C(F)(F)F)C1=O,cell-free assay,,competition with immobilised ligand,1 µM,remaining binding,87%
COc1cc2ncnc(Nc3ccc(Oc4ccccc4)cc3C)c2cc1OC,enzyme activity,inhibitor,,1 µM,inhibition,25%
Oc1cccc(-c2nc(N3CCOCC3)c3oc4ncccc4c3n2)c1,enzyme activity,inhibitor,,10 µM,remaining activity,105%
CSc1cccnc1N1CCN(Cc2nc3ccccc3[nH]2)CC1,cell-free assay,,competition with immobilised ligand,1 µM,remaining binding,99%
c1ccc(CNc2nc(N3CCOc4ccccc43)nc3c2CCCC3)cc1,target engagement in cells,inhibitor,chemoproteomics,20 mM,inhibition,2.6%
O=C1Nc2ccc(Cl)cc2C1=Cc1cc(Cl)c(O)c(Cl)c1,cell-free assay,,,0.5 µM,remaining signal,90.9%
CC(C)(O)[C@H]1CC[C@H](Nc2ccc3ncc(-c4cccc(C(F)(F)F)c4)n3n2)CC1,enzyme activity,inhibitor,,1 µM,remaining activity,93.5%
Cc1ccc(Nc2nccc(N(C)c3ccc4c(C)n(C)nc4c3)n2)cc1S(N)(=O)=O,enzyme activity,inhibitor,,0.3 µM,inhibition,7%
C#Cc1cccc(Nc2ncnc3cc(OCCOC)c(OCCOC)cc23)c1,cell-free assay,,,0.5 µM,remaining signal,95.1%
CNC(=O)c1cc2c(Oc3ccc(NC(=O)C4(C(=O)Nc5ccc(F)cc5)CC4)cc3)ccnc2cc1OC,enzyme activity,inhibitor,radiometric,1 µM,inhibition,95%
CN(C)C1CCN(CC#Cc2nn(C3CCCC3)c3nc(NCc4ccccc4)ncc23)C1 (stereo not shown),enzyme activity,inhibitor,FRET,1 µM,inhibition,8%
CNC(=O)Nc1ccc2c(c1)CC[C@@]21OC(=O)N(CC(=O)N(Cc2ccc(F)cc2)[C@@H](C)C(F)(F)F)C1=O,cell-free assay,,competition with immobilised ligand,1 µM,remaining binding,72%
COc1cc(/C=C/C(=O)CC(=O)/C=C/c2ccc(O)c(OC)c2)ccc1O,enzyme activity,inhibitor,,1 µM,activity vs control,111%
CC(C)CC(=O)N1CCc2nc(-c3ccc(Br)cc3)nc(N(C)Cc3ccccc3)c2C1,cell-free assay,,competition with immobilised ligand,0.1 µM,remaining binding,80%
O=C(Nc1cnn(-c2csc(C(=O)NC3COC3)c2)c1)Nc1c(F)cccc1Cl,enzyme activity,inhibitor,,5 µM,remaining activity,99.9%
O=C(Nc1cccnn1)N1CCC(=Cc2cccc(Oc3ccc(C(F)(F)F)cn3)c2)CC1,cell-free assay,,competition with immobilised ligand,1 µM,remaining binding,100%
Cc1ccc(C(=O)NCc2ccsc2)cc1C#Cc1cn(C(C)C)c2ncnc(N)c12,enzyme activity,inhibitor,,1 µM,activity vs control,2%
